Results pooled from the literature.
Target: Testis-specific serine/threonine-protein kinase 1 (TSSK1B, Homo sapiens, UniProt Q9BXA7)
One construct used (Q9BXA7 1-367): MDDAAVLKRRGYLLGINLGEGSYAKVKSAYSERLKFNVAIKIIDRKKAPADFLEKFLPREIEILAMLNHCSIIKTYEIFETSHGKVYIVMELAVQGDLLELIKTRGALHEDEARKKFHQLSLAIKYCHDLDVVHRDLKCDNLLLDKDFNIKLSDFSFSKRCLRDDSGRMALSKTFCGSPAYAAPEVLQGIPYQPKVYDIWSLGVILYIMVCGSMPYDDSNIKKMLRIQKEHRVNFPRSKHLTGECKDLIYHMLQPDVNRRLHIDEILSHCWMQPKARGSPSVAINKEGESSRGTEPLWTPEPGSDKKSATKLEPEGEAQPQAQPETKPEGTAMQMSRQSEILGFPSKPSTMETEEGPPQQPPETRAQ

CNc1cccc2cc(C(=O)Nc3ccc(C(=O)O)cc3)c(=O)[nH]c12  inhibition (enzyme activity, inhibitor; 10 µM): 2.1%
CC(C)(C)c1nc(-c2cccc(NS(=O)(=O)c3c(F)cccc3F)c2F)c(-c2ccnc(N)n2)s1  remaining activity (enzyme activity, inhibitor, radiometric; 1 µM): 84%
COc1cc(/C=C/C(=O)CC(=O)/C=C/c2ccc(O)c(OC)c2)ccc1O  activity vs control (enzyme activity, inhibitor; 1 µM): 106%
Cc1ccc(C(=O)Nc2ccc(CN3CCN(C)CC3)c(C(F)(F)F)c2)cc1C#Cc1cnc2cccnn12  remaining activity (enzyme activity, inhibitor; 23.5 nM): 83%
CS(=O)(=O)N1CCCC(NC(=O)[C@H](CCC2CCCCC2)NC(=O)c2ccc(CNC(=O)c3cnc4ccccn34)cc2)C1 (stereo partly drawn)  remaining binding (cell-free assay, competition with immobilised ligand; 0.1 µM): 94%
CCN(CC)CCNC(=O)c1c(C)[nH]c(/C=C2\C(=O)Nc3ccc(F)cc32)c1C  inhibition (enzyme activity, inhibitor; 10 µM): 20%
O=C(Nc1cnn(-c2csc(C(=O)NC3COC3)c2)c1)Nc1c(F)cccc1Cl  remaining activity (enzyme activity, inhibitor; 5 µM): 107%
N#CCCc1ccc2c(c1)-c1[nH]c3ccc([N+](=O)[O-])cc3c1CC(=O)N2  remaining signal (cell-free assay; 0.5 µM): 59.2%
CNC(=O)c1cc(Oc2ccc(NC(=O)Nc3ccc(Cl)c(C(F)(F)F)c3)cc2)ccn1  inhibition (enzyme activity, inhibitor; 0.3 µM): -6%
CCN(CC)c1ccc(C2=NNC(=O)CC2C)cc1[N+](=O)[O-] (stereo not drawn)  remaining activity (enzyme activity, inhibitor; 10 µM): 96%
CN(C)C1CCN(CC#Cc2nn(C3CCCC3)c3nc(NCc4ccccc4)ncc23)C1 (stereo not drawn)  inhibition (enzyme activity, inhibitor, FRET; 10 µM): -8%
CCCS(=O)(=O)Nc1ccc(F)c(C(=O)c2c[nH]c3ncc(-c4ccc(Cl)cc4)cc23)c1F  inhibition (enzyme activity, inhibitor; 1 µM): < 10%
Cc1c(NC(=O)c2cc(C(N)=O)nc3cc(F)ccc23)c(C(F)(F)F)nn1Cc1ccc(C(C)(C)C)cc1  remaining binding (cell-free assay, competition with immobilised ligand; 1 µM): 100%
COc1cc2ncnc(Nc3ccc(Oc4ccccc4)cc3C)c2cc1OC  inhibition (enzyme activity, inhibitor; 1 µM): 2%
COc1ccc2c(O[C@@H]3C[C@H]4C(=O)N[C@]5(C(=O)O)CC5/C=C\CCCCC[C@H](NC(=O)OC5CCCC5)C(=O)N4C3)cc(-c3csc(NC(=O)C(C)C)n3)nc2c1C (stereo partly drawn)  remaining binding (cell-free assay, competition with immobilised ligand; 1 µM): 70%
Cc1cnc(NC2CCOCC2)nc1-n1cnc(C(=O)NC(CN)c2cc(F)cc(Cl)c2)c1 (stereo not drawn)  remaining activity (enzyme activity, inhibitor, radiometric; 1 µM): 55%
O=C(Nc1cccnn1)N1CC(C/C=C/c2cncc(Oc3ccc(C(F)(F)F)cn3)n2)C1  remaining binding (cell-free assay, competition with immobilised ligand; 1 µM): 100%
Cc1ccc(Nc2nccc(N(C)c3ccc4c(C)n(C)nc4c3)n2)cc1S(N)(=O)=O  inhibition (enzyme activity, inhibitor; 10 µM): 1%
CN(C)C(=O)Cn1cc(-c2nc(C3(c4ccc(-c5cnc(N)nc5)cc4)CC3)no2)cn1  remaining binding (cell-free assay, competition with immobilised ligand; 1 µM): 100%
Cc1sc(C(=O)NC2COC2)cc1-n1cc(NC(=O)Nc2c(F)cccc2Cl)cn1  remaining activity (enzyme activity, inhibitor; 10 µM): 103%
CCOCCn1cc(C(=O)Nc2ccc(-n3nc(-c4cccnc4)cc3C(F)(F)F)cn2)ccc1=O  remaining binding (cell-free assay, competition with immobilised ligand; 1 µM): 100%
CCOc1cc(-c2nncn2C)ccc1Nc1ncc2cc(C)nc(NCC(C)(C)C)c2n1  inhibition (enzyme activity, inhibitor, FRET; 1 µM): < 15%
COc1cc(-c2cn(C3CCc4c(F)cccc4N(CC(F)(F)F)C3=O)nn2)ccc1-n1cnc(C)c1 (stereo not drawn)  remaining binding (cell-free assay, competition with immobilised ligand; 1 µM): 100%
Cc1ccc(NC(=O)c2ccc(CN3CCN(C)CC3)cc2)cc1Nc1nc(-c2cccnc2)cs1  remaining signal (cell-free assay; 0.5 µM): 100%
